# Test system: U2OS
# Experiment: Multiplex assay against U2OS
# Assay type: toxicity, cell-based
# Settings: human
# Procedure, shortened: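 Live cells were stained at seeding with Hoechst33342, BioTracker Green Microtubule Cytoskeleton Dye, MitoTracker Red and Annexin V Alexa Fluor 680. Following compound addition, they were imaged on a CQ1 microscope at 37°C and 5% CO2 and gated by CellPathfinder machine learning into Hoechst high-intensity objects or normal cells, with normal cells split into healthy, pyknosed or fragmented nuclei and pyknosed cells into mitotic or apoptotic. Tubulin, mitochondrial-mass and membrane-permeability phenotypes are per cents of healthy-nucleus cells.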
# [1] = 12 h, 1 µM, compound concentration 1 uM, replicate 1
# [2] = 12 h, 1 µM, compound concentration 1 uM, replicate 2
# [3] = 12 h, 10 µM, compound concentration 10 uM, replicate 1
# [4] = 12 h, 10 µM, compound concentration 10 uM, replicate 2
# [5] = 24 h, 1 µM, compound concentration 1 uM, replicate 1
# [6] = 24 h, 1 µM, compound concentration 1 uM, replicate 2
# [7] = 24 h, 10 µM, compound concentration 10 uM, replicate 1
# [8] = 24 h, 10 µM, compound concentration 10 uM, replicate 2
# [9] = 48 h, 1 µM, compound concentration 1 uM, replicate 1
# [10] = 48 h, 1 µM, compound concentration 1 uM, replicate 2
# [11] = 48 h, 10 µM, compound concentration 10 uM, replicate 1
# [12] = 48 h, 10 µM, compound concentration 10 uM, replicate 2
smiles,measurement,setting,value
Cc1nn(C)c2nc(NNC(=O)Nc3cc(Cl)nc(Cl)c3)cc(C(C)C)c12,Population Apoptotic (%),[1],76%
same,Population Fragmented Nuclei (%),[1],23%
same,Population Healthy Nuclei (%),[1],66%
same,Population Hoechst High Intensity Objects (%),[1],1%
same,Population Membrane Permeable-Phenotype (%),[1],5%
same,Population Mitochondria Different-Phenotype (%),[1],3%
same,Population Mitotic Cells (%),[1],24%
same,Population Normal (%),[1],98%
same,Population Pyknosed Nuclei (%),[1],9%
same,Population Tubulin-Different-Phenotype (%),[1],2%
same,Total Cell Count,[1],268
same,Population Apoptotic (%),[2],72%
same,Population Fragmented Nuclei (%),[2],14%
same,Population Healthy Nuclei (%),[2],76%
same,Population Hoechst High Intensity Objects (%),[2],2%
same,Population Membrane Permeable-Phenotype (%),[2],10%
same,Population Mitochondria Different-Phenotype (%),[2],7%
same,Population Mitotic Cells (%),[2],27%
same,Population Normal (%),[2],97%
same,Population Pyknosed Nuclei (%),[2],8%
same,Population Tubulin-Different-Phenotype (%),[2],7%
same,Total Cell Count,[2],131
same,Population Apoptotic (%),[3],77%
same,Population Fragmented Nuclei (%),[3],21%
same,Population Healthy Nuclei (%),[3],56%
same,Population Hoechst High Intensity Objects (%),[3],7%
same,Population Membrane Permeable-Phenotype (%),[3],75%
same,Population Mitochondria Different-Phenotype (%),[3],46%
same,Population Mitotic Cells (%),[3],22%
same,Population Normal (%),[3],92%
same,Population Pyknosed Nuclei (%),[3],21%
same,Population Tubulin-Different-Phenotype (%),[3],80%
same,Total Cell Count,[3],222
same,Population Apoptotic (%),[4],47%
same,Population Fragmented Nuclei (%),[4],15%
same,Population Healthy Nuclei (%),[4],63%
same,Population Hoechst High Intensity Objects (%),[4],4%
same,Population Membrane Permeable-Phenotype (%),[4],57%
same,Population Mitochondria Different-Phenotype (%),[4],63%
same,Population Mitotic Cells (%),[4],52%
same,Population Normal (%),[4],95%
same,Population Tubulin-Different-Phenotype (%),[4],77%
same,Total Cell Count,[4],104
same,Population Apoptotic (%),[5],80%
same,Population Fragmented Nuclei (%),[5],20%
same,Population Healthy Nuclei (%),[5],71%
same,Population Hoechst High Intensity Objects (%),[5],0%
same,Population Membrane Permeable-Phenotype (%),[5],4%
same,Population Mitochondria Different-Phenotype (%),[5],2%
same,Population Mitotic Cells (%),[5],19%
same,Population Normal (%),[5],99%
same,Population Pyknosed Nuclei (%),[5],8%
same,Population Tubulin-Different-Phenotype (%),[5],1%
same,Total Cell Count,[5],328
same,Population Apoptotic (%),[6],93%
same,Population Fragmented Nuclei (%),[6],17%
same,Population Healthy Nuclei (%),[6],73%
same,Population Hoechst High Intensity Objects (%),[6],2%
same,Population Membrane Permeable-Phenotype (%),[6],9%
same,Population Mitochondria Different-Phenotype (%),[6],4%
same,Population Mitotic Cells (%),[6],6%
same,Population Normal (%),[6],97%
same,Population Pyknosed Nuclei (%),[6],9%
same,Population Tubulin-Different-Phenotype (%),[6],4%
same,Total Cell Count,[6],168
same,Population Apoptotic (%),[7],78%
same,Population Fragmented Nuclei (%),[7],19%
same,Population Healthy Nuclei (%),[7],49%
same,Population Hoechst High Intensity Objects (%),[7],5%
same,Population Membrane Permeable-Phenotype (%),[7],69%
same,Population Mitochondria Different-Phenotype (%),[7],58%
same,Population Mitotic Cells (%),[7],21%
same,Population Normal (%),[7],94%
same,Population Pyknosed Nuclei (%),[7],31%
same,Population Tubulin-Different-Phenotype (%),[7],77%
same,Total Cell Count,[7],218
same,Population Apoptotic (%),[8],69%
same,Population Fragmented Nuclei (%),[8],16%
same,Population Healthy Nuclei (%),[8],61%
same,Population Hoechst High Intensity Objects (%),[8],2%
same,Population Membrane Permeable-Phenotype (%),[8],42%
same,Population Mitochondria Different-Phenotype (%),[8],51%
same,Population Mitotic Cells (%),[8],30%
same,Population Normal (%),[8],97%
same,Population Pyknosed Nuclei (%),[8],21%
same,Population Tubulin-Different-Phenotype (%),[8],57%
same,Total Cell Count,[8],110
same,Population Apoptotic (%),[9],88%
same,Population Fragmented Nuclei (%),[9],17%
same,Population Healthy Nuclei (%),[9],75%
same,Population Hoechst High Intensity Objects (%),[9],2%
same,Population Membrane Permeable-Phenotype (%),[9],4%
same,Population Mitochondria Different-Phenotype (%),[9],3%
same,Population Mitotic Cells (%),[9],11%
same,Population Normal (%),[9],97%
same,Population Pyknosed Nuclei (%),[9],7%
same,Population Tubulin-Different-Phenotype (%),[9],2%
same,Total Cell Count,[9],504
same,Population Apoptotic (%),[10],86%
same,Population Fragmented Nuclei (%),[10],21%
same,Population Healthy Nuclei (%),[10],65%
same,Population Hoechst High Intensity Objects (%),[10],1%
same,Population Membrane Permeable-Phenotype (%),[10],8%
same,Population Mitochondria Different-Phenotype (%),[10],4%
same,Population Mitotic Cells (%),[10],13%
same,Population Normal (%),[10],98%
same,Population Pyknosed Nuclei (%),[10],12%
same,Population Tubulin-Different-Phenotype (%),[10],5%
same,Total Cell Count,[10],247
same,Population Apoptotic (%),[11],83%
same,Population Fragmented Nuclei (%),[11],24%
same,Population Healthy Nuclei (%),[11],43%
same,Population Hoechst High Intensity Objects (%),[11],9%
same,Population Membrane Permeable-Phenotype (%),[11],51%
same,Population Mitochondria Different-Phenotype (%),[11],46%
same,Population Mitotic Cells (%),[11],16%
same,Population Normal (%),[11],90%
same,Population Pyknosed Nuclei (%),[11],32%
same,Population Tubulin-Different-Phenotype (%),[11],49%
same,Total Cell Count,[11],244
same,Population Apoptotic (%),[12],80%
same,Population Healthy Nuclei (%),[12],48%
same,Population Hoechst High Intensity Objects (%),[12],6%
same,Population Mitochondria Different-Phenotype (%),[12],63%
same,Population Mitotic Cells (%),[12],20%
same,Population Normal (%),[12],93%
same,Population Pyknosed Nuclei (%),[12],27%
same,Population Tubulin-Different-Phenotype (%),[12],57%
same,Total Cell Count,[12],115

# Source: ChEMBL document CHEMBL5058577, “EUbOPEN Chemogenomics Library 2 (Multiplex)” (2022)
